Test results taken from ChEMBL document CHEMBL1129356, “Novel 3,7-diheterabicyclo[3.3.1]nonanes that possess predominant class III antiarrhythmic activity in 1-4 day post infarction dog models: X-ray diffraction analysis of 3-[4-(1H-imidazol-1-yl)benzoyl]-7-isopropyl-3,7-diazabicyclo[3.3.1]nona ne dihydroperchlorate” (1996).
The source made the active and inactive calls.

Legend:
[1] = tested on: Canis familiaris; assay: Antiarrhythmic property A-V nodal conduction time(post drug) is compared to lidocaine(2) using dose (3 and 6 mg/kg); No effect; format: functional, organism-based; set-up: dose 6 mg/kg; details: Canis lupus familiaris; Heart
In short: (§1)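 Mongrel dogs (~12–25 kg), 1–4 days after coronary occlusion leaving a surviving epicardial rim, anesthetized with sodium pentobarbital (~30 mg/kg). 12-lead ECG monitored throughout. Agent given iv at 3 and 6 mg/kg. Parameters recorded before (drug free) and after dosing. Programmed electrical stimulation tested SVT inducibility (≥250 beats/min, ≥30 s) at baseline, ~2–5 min after each dose, and at 30 min.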

[2] = tested on: Canis familiaris; assay: Antiarrhythmic property compared to lidocaine(2) using doses(3 and 6 mg/kg). Time required for the ventricular myocardium to undergo depolarization and repolarization ((post drug); No effect; format: functional, organism-based; set-up: dose 6 mg/kg; details: Canis lupus familiaris
In short: (§2)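 Mongrel dogs (about 12–25 kg), 1–4 days after coronary occlusion infarction, under sodium pentobarbital (~30 mg/kg) with 12-lead ECG monitoring. Agents and lidocaine were given iv at 3 and 6 mg/kg. Programmed ventricular stimulation was applied at baseline, about 2–5 min after each dose, and at 30 min. SVT was defined as ≥250 beats/min lasting ≥30 s. Pre means drug-free; post means after dosing.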

[3] = tested on: Canis familiaris; assay: Antiarrhythmic property compared to lidocaine(2) using doses(3 and 6 mg/kg). Time required for the ventricular myocardium to undergo depolarization and repolarization (drug free); No effect; format: functional, organism-based; set-up: dose 6 mg/kg; details: Canis lupus familiaris; in short: as §2
[4] = tested on: Canis familiaris; assay: Antiarrhythmic property A-V nodal conduction time(drug free) is compared to lidocaine(2) using doses(3 and 6 mg/kg); No effect; format: functional, organism-based; set-up: dose 6 mg/kg; details: Canis lupus familiaris; Heart; in short: as §1
[5] = tested on: Canis familiaris; assay: Antiarrhythmic property Heart rate (drug free) is compared to Lidocaine using doses (3 and 6 mg/kg).; format: functional, Canis lupus familiaris; in short: as §1
[6] = tested on: Canis familiaris; assay: Antiarrhythmic property Heart rate (post drug) is compared to Lidocaine using doses(3 and 6 mg/kg). system.; format: functional, Canis lupus familiaris; in short: as §1
[7] = tested on: Canis familiaris; assay: Antiarrhythmic property Mean blood pressure (drug free) is compared to Lidocaine using doses(3 and 6 mg/kg).; format: functional, Canis lupus familiaris; in short: as §1
[8] = tested on: Canis familiaris; assay: Antiarrhythmic property Mean blood pressure(post drug) is compared to Lidocaine using doses(3 and 6 mg/kg); format: functional, Canis lupus familiaris; in short: as §1
[9] = tested on: Canis familiaris; assay: Antiarrhythmic property His-Purkinje conduction time(post drug) is compared to lidocaine(2) using dose(3 and 6 mg/kg); No effect; format: functional, organism-based; set-up: dose 6 mg/kg; details: Canis lupus familiaris; His-Purkinje system; in short: as §2
[10] = tested on: Canis familiaris; assay: Antiarrhythmic property His-Purkinje conduction time(drug free) is compared to lidocaine(2) using doses(3 and 6 mg/kg); No effect; format: functional, organism-based; set-up: dose 6 mg/kg; details: Canis lupus familiaris; His-Purkinje system; in short: as §2
[11] = tested on: Canis familiaris; assay: Antiarrhythmic property ventricular effective refractory period(drug free) is compared to lidocaine(2) using doses(3 and 6 mg/kg); No effect; format: functional, organism-based; set-up: dose 6 mg/kg; details: Canis lupus familiaris; Heart; in short: as §1
[12] = tested on: Canis familiaris; assay: Antiarrhythmic property ventricular effective refractory period(post drug) is compared to lidocaine(2) using doses(3 and 6 mg/kg); No effect; format: functional, organism-based; set-up: dose 6 mg/kg; details: Canis lupus familiaris; Heart; in short: as §1
[13] = tested on: Canis familiaris; assay: (§3) Antiarrhythmic property Nonsustained ventricular tachycardia is compared to lidocaine(2) using dose of (3 and 6 mg/kg); format: functional, Canis lupus familiaris, Heart; in short: as §1
[14] = tested on: Canis familiaris; assay: Antiarrhythmic property A-V nodal conduction time(post drug) is compared to lidocaine(2) using doses(3 and 6 mg/kg); format: functional, Canis lupus familiaris, Heart; in short: as §2
[15] = tested on: Canis familiaris; assay: Antiarrhythmic property is compared to lidocaine(2) using doses(3 and 6 mg/kg). Time required for the ventricular myocardium to undergo depolarization and repolarization ((post drug); format: functional, Canis lupus familiaris; in short: as §2
[16] = tested on: Canis familiaris; assay: Antiarrhythmic property is compared to lidocaine(2) using doses(3 and 6 mg/kg). Time required for the ventricular myocardium to undergo depolarization and repolarization (drug free); format: functional, Canis lupus familiaris; in short: as §2
[17] = tested on: Canis familiaris; assay: Tested for antiarrhythmic property by measuring ability to decrease heart rate(drug free) is compared to Lidocaine using doses (3 and 6 mg/kg).; format: functional, Canis lupus familiaris; in short: as §2
[18] = tested on: Canis familiaris; assay: Tested for antiarrhythmic property by measuring ability to decrease heart rate(post drug) is compared to Lidocaine using doses(3 and 6 mg/kg).; format: functional, Canis lupus familiaris; in short: as §2
[19] = tested on: Canis familiaris; assay: Antiarrhythmic property A-V nodal conduction time(drug free) is compared to lidocaine(2) using doses(3 and 6 mg/kg); format: functional, Canis lupus familiaris, Heart; in short: as §2
[20] = tested on: Canis familiaris; assay: Tested for antiarrhythmic property by measuring ability to decrease Mean blood pressure (drug free) is compared to Lidocaine using doses(3 and 6 mg/kg).; format: functional, Canis lupus familiaris; in short: as §2
[21] = tested on: Canis familiaris; assay: Tested for antiarrhythmic property by measuring ability to decrease Mean blood pressure(post drug) is compared to Lidocaine using doses(3 and 6 mg/kg); format: functional, Canis lupus familiaris; in short: as §2
[22] = tested on: Canis familiaris; assay: (§4) Antiarrhythmic property ventricular effective refractory period(drug free) is compared to lidocaine(2) using doses(3 and 6 mg/kg); format: functional, Canis lupus familiaris, Heart; in short: as §2
[23] = tested on: Canis familiaris; assay: Antiarrhythmic property ventricular effective refractory period(post drug) is compared to lidocaine(2) using doses(3 and 6 mg/kg); format: functional, Canis lupus familiaris, Heart; in short: as §2
[24] = tested on: Canis familiaris; assay: Antiarrhythmic property A-V nodal conduction time(post drug) is compared to lidocaine(2) using dose (3 and 6 mg/kg); format: functional, Canis lupus familiaris, Heart; in short: as §2
[25] = tested on: Canis familiaris; assay: Tested for antiarrhythmic property by measuring ability to decrease heart rate (drug free) is compared to Lidocaine using doses (3 and 6 mg/kg).; format: functional, Canis lupus familiaris; in short: as §2
[26] = tested on: Canis familiaris; assay: Antiarrhythmic properties are compared to lidocaine(2) using doses(3 and 6 mg/kg). Time required for the ventricular myocardium to undergo depolarization and repolarization ((post drug); No effect; format: functional, organism-based; set-up: dose 6 mg/kg; details: Canis lupus familiaris; in short: as §2
[27] = tested on: Canis familiaris; assay: Antiarrhythmic properties are compared to lidocaine(2) using doses(3 and 6 mg/kg). Time required for the ventricular myocardium to undergo depolarization and repolarization (drug free); No effect; format: functional, organism-based; set-up: dose 6 mg/kg; details: Canis lupus familiaris; in short: as §2
[28] = tested on: Canis familiaris; assay: Tested for antiarrhythmic property by measuring ability to decrease Mean blood pressure (post drug) is compared to Lidocaine using doses(3 and 6 mg/kg); format: functional, Canis lupus familiaris; in short: as §2
[29] = tested on: Canis familiaris; assay: Antiarrhythmic properties are compared to lidocaine(2) using doses(3 and 6 mg/kg) measures His-Purkinje conduction time(drug free); No effect; format: functional, organism-based; set-up: dose 6 mg/kg; details: Canis lupus familiaris; His-Purkinje system; in short: as §2
[30] = tested on: Canis familiaris; assay: Antiarrhythmic property His-Purkinje conduction time(post drug) is compared to lidocaine(2) using doses(3 and 6 mg/kg); No effect; format: functional, organism-based; set-up: dose 6 mg/kg; details: Canis lupus familiaris; His-Purkinje system; in short: as §2
[31] = tested on: Canis familiaris; assay: as §3; format: functional, Canis lupus familiaris, Heart; in short: as §2; remark: listed apart in the source
[32] = tested on: Canis familiaris; assay: Tested for antiarrhythmic property by measuring ability to decrease heart rate (post drug) is compared to Lidocaine using doses (3 and 6 mg/kg); format: functional, Canis lupus familiaris; in short: as §2
[33] = tested on: Canis familiaris; assay: Antiarrhythmic properties are compared to lidocaine(2) using doses(3 and 6 mg/kg) measures His-Purkinje conduction time(drug free); format: functional, Canis lupus familiaris, His-Purkinje system; in short: as §1
[34] = tested on: Canis familiaris; assay: Antiarrhythmic property His-Purkinje conduction time(post drug) is compared to lidocaine(2) using doses(3 and 6 mg/kg); format: functional, Canis lupus familiaris, His-Purkinje system; in short: as §2
[35] = tested on: Canis familiaris; assay: Antiarrhythmic property Nonsustained ventricular tachycardia is compared to lidocaine(2) using doses(3 and 6 mg/kg); format: functional, Canis lupus familiaris, Heart; in short: as §1
[36] = tested on: Canis familiaris; assay: as §4; format: functional, Canis lupus familiaris, Heart; in short: as §1; remark: listed apart in the source

c1ccc(CN2CC3CN(CC4CC4)CC(C2)C32SCCS2)cc1
AH interval [1]: inactive | QT [2]: inactive | QT [3]: inactive | AH interval [4]: inactive | HR [5]: 148 beats min-1 | HR [6]: 148 beats min-1 | MBP [7]: 105 mmHg | MBP [8]: 105 mmHg | HV interval [9]: inactive | HV interval [10]: inactive | VERP [11]: inactive | VERP [12]: inactive | NSVT [13]: 3 mg/kg

CC(C)N1CC2CC(CN(C(=O)c3ccc([N+](=O)[O-])cc3)C2)C1.Cl
AH interval [14]: 75 ms | QT [15]: 260 ms | QT [16]: 220 ms | HR [17]: 130 beats min-1 | HR [18]: 100 beats min-1 | AH interval [19]: 60 ms | MBP [20]: 95 mmHg | MBP [21]: 75 mmHg | NSVT [22]: 6 mg/kg | VERP [22]: 160 ms | VERP [23]: 230 ms

O=C(c1ccccc1)N1CC2CC(CN(CC3CC3)C2)C1
AH interval [24]: 70 ms | HR [25]: 120 beats min-1 | HR [18]: 111 beats min-1 | AH interval [19]: 65 ms | QT interval [26]: inactive | QT interval [27]: inactive | MBP [20]: 92 mmHg | MBP [28]: 83 mmHg | HV interval [29]: inactive | HV interval [30]: inactive | VERP [22]: 170 ms | VERP [31]: 190 ms

CC(C)N1CC2CC(CN(C(=O)c3ccc(NS(C)(=O)=O)cc3)C2)C1
HR [25]: 150 beats min-1 | HR [32]: 150 beats min-1 | MBP [20]: 70 mmHg | MBP [21]: 50 mmHg | NSVT [31]: 6 mg/kg

CC(C)N1CC2CC(CN(C(=O)c3ccc(N)cc3)C2)C1.Cl.Cl
AH interval [14]: 65 ms | QT [15]: 220 ms | QT [16]: 210 ms | HR [17]: 130 beats min-1 | HR [18]: 115 beats min-1 | AH interval [19]: 55 ms | MBP [20]: 100 mmHg | MBP [21]: 77 mmHg | NSVT [22]: 6 mg/kg | VERP [23]: 220 ms

CC(C)N1CC2CC(CN(C(=O)c3ccc(NS(C)(=O)=O)cc3)C2)C1.Cl
HR [17]: 150 beats min-1 | HR [18]: 150 beats min-1 | MBP [20]: 95 mmHg | MBP [28]: 95 mmHg | NSVT [31]: 6 mg/kg

c1ccc(CN2CC3CSCC(C3)C2)cc1
HR [5]: 162 beats min-1 | HR [6]: 162 beats min-1 | MBP [7]: 98 mmHg | MBP [8]: 120 mmHg | HV interval [33]: 30 ms | HV interval [34]: 40 ms | NSVT [35]: 3 mg/kg | VERP [35]: 163 ms | VERP [36]: 142 ms
